# The list is not random: actives were taken first. Their share in the collection is about 4%.
# KCNK9 inh: KCNK9 potassium channel inhibitors, primary screen, HEK293 cells, thallium flux; Potassium channel subfamily K member 9 (Homo sapiens), Q9NPC2; FluxOR thallium flux fluorescence; hits give low values; B-score at 10 µM; hit rate 1.2% among 310,000; AID 488922, 2010;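 active = ratio B-score over 3 SD below the library mean, with starting fluorescence within 5 SD of its mean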;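 also: negative B-score means less thallium flux so channel inhibition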
# KCNQ1 pot: potentiators or activators of KCNQ1 channel, primary screen, cell-based, thallium flux, high-throughput | Potassium voltage-gated channel subfamily KQT member 1 (Homo sapiens), P51787 | CHO-K1 KCNQ1, thallium flux FluxOR fluorescence; hits give high values | B-score at 10 µM | hit rate 0.35% among 310,000;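 active = fluorescence ratio B-score, a plate-corrected score, at least three library SD, with initial intensity B-score within 5 SD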
#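 Material: CHO-K1 cells stably expressing KCNQ1. Medium: assay buffer for compound exposure, DMSO matched across wells. Reagent: K+/Tl+ depolarizing stimulus. Compound dosing: single-concentration screen. Times: 37 °C overnight plating, 90-min dark dye load, 20-min compound pretreatment. Technique: FluxOR Tl+ flux fluorescence.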
# KCNK3 inh: human KCNK3 channel inhibitors, primary screen, CHO cells, FluxOR thallium flux, B-score; AID 602410, 2012; Potassium channel subfamily K member 3 (Homo sapiens), O14649; hit rate 0.84% among 340,000; FluxOR fluorescence; hits give low values; B-score at 10 µM;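 active = B-score under library mean minus 4 SD, starting fluorescence ratio at most library mean plus 5 SD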;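 also: more negative B-score means stronger inhibition of thallium flux through KCNK3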
# PHOSPHO1 inh: PubChem AID 1565; recombinant PHOSPHO1, absorbance phosphatase assay; inhibition, % at 13.3 µM; hit rate 1.1% among 290,000; in the data active = inhibition above about 60%
# Target sequence (Q8TCT1 whole entry, looked up): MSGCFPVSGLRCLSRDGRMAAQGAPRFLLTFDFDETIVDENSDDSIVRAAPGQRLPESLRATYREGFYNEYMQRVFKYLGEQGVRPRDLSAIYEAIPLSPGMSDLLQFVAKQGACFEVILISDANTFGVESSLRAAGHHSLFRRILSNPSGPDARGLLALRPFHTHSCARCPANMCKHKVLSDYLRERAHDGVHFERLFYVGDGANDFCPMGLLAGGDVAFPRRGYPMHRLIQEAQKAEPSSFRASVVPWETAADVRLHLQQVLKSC
# KCNQ1 inh: inhibitors of human KCNQ1 channel, primary screen, cell-based, thallium flux, high-throughput; Potassium voltage-gated channel subfamily KQT member 1 (Homo sapiens), P51787; CHO-K1 KCNQ1, FluxOR thallium flux fluorescence; hits give high values; B-score at 10 µM; hit rate 1.3% among 310,000; AID 2642, 2010;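 active = compounds whose thallium flux B-score, printed positive for inhibition, exceeds three library SD while starting fluorescence stays within three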;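 also: channel opened by potassium depolarization with thallium stimulus after 20 min compound exposure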
# hERG protect: hERG rescue from dofetilide block, primary screen, cell-based, CHO-hERG, FluxOR thallium flux, dofetilide IC70; Voltage-gated inwardly rectifying potassium channel KCNH2 (Homo sapiens), Q12809; dofetilide IC70 present; activation (rescue from dofetilide block), less the hit threshold, % at 10 µM; hit rate 0.51% among 310,000;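 active = activation above the mean of controls blocked by dofetilide plus 5 SD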;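 also: thallium influx through hERG after potassium depolarization seen as dye fluorescence rise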
# An asterisk follows results filed as active; i = inactive; x = not tested or not shown.
SMILES,KCNK9 inh,KCNQ1 pot,KCNK3 inh,PHOSPHO1 inh,KCNQ1 inh,hERG protect
Cc1cc(-c2n[nH]c(=S)n2/N=C/C=C/c2ccccc2)n[nH]1,i,i,i,49,i,-7
O=C(NC1CCCC1)C1CC(c2ccc(F)cc2)=NO1 (centres undefined),i,i,i,-92,i,-9
COc1ccc(CNC(=O)C(=O)NCC2OCCCN2S(=O)(=O)c2cccs2)cc1 (centres undefined),i,i,i,43,i,-14
Cc1cc(C)nc(/N=C(\N)Nc2ccc(CC(=O)OC(C)C)cc2)n1,i,10*,i,35,i,-10
O=C(Nc1ccc(C(=O)c2ccc(C(=O)O)c(C(=O)O)c2)cc1)c1ccccc1,i,i,i,29,i,-3
CC12CCC(C(=O)NCc3ccc4c(c3)OCO4)(CC1=O)C2(C)C (centres undefined),i,i,i,-2,i,5.3*
C=CCC1(CC=C)CCCN1C(=O)c1cc(COc2cncc(Cl)c2)on1,i,i,i,66*,i,-18
CC(C)C(=O)N1CCN(c2ccccc2NC(=S)NC(=O)c2ccco2)CC1,i,i,i,35,i,-4
Cc1cc(-c2csc(N)n2)c(C)n1CCC(C)C,i,i,i,102*,i,-8
Cc1cc(C)c(Cn2cnc(-c3ccc([N+](=O)[O-])cc3)c2)c(C)c1,i,i,i,27,6*,-10
Cc1ccc(S(=O)(=O)NC2=NCN(Cc3cccnc3)CN2)cc1,i,i,i,-8,i,-7
CC[n+]1c(/C=C/N(C)c2ccccc2)oc2ccccc21,i,i,i,-6,8*,-33
O=C(NCCSC1CCCCC1)c1ccccc1,i,i,i,-14,i,-4
N#C/C(=C/c1ccc(Sc2nc3ccccc3[nH]2)o1)c1ccccc1F,i,i,i,3,17*,-18
N=c1c2ccccc2nnn1-c1ccc(C(F)(F)F)cc1,i,i,i,11,i,-10
Clc1ccc(N=c2ssnc2Cl)nc1,i,i,i,92*,i,-15
CCC1CCC2(CC1)NC(CO)(CO)CO2 (centres undefined),i,8*,i,13,i,-10
CN(CCCN1CCOCC1)C(=O)c1cc(COc2c(F)cccc2F)on1,i,i,i,33,i,-6
CC1(O)CC(C)(C)C(C#N)C(=O)N1 (centres undefined),x,x,i,x,x,x
Cc1cccc(CCNC(=O)CCS(=O)(=O)c2cc3c(cc2C)NC(=O)CO3)c1,i,i,i,31,i,-7
CC(=O)N1CCc2cc(S(=O)(=O)CCC(=O)NCc3cccs3)ccc21,i,i,i,18,i,-4
O=C(Nc1ncc(Cc2ccccc2)s1)c1cccs1,i,i,i,10,i,-7
Cc1c(-c2ccccc2)nc2ccccc2c1C(=O)OCC(=O)Nc1ncc(C(F)(F)F)cc1Cl,i,i,i,-11,9*,-10
COc1ccc(CNC(=O)C2CCN(c3nc(-c4ccccc4)nc4c3CCC4)CC2)cc1,i,i,i,48,i,-11
CCOC(=O)[C@@H]1[C@H]2COc3ccccc3[C@H]2N2C(=O)N(c3ccc(F)cc3)C(=O)[C@]12C,i,i,i,4,i,-6
SMILES,KCNK9 inh,KCNQ1 pot,KCNK3 inh,PHOSPHO1 inh,KCNQ1 inh,hERG protect
Cc1ccc(CSCCNC(=O)c2ccc(C)cc2)cc1,i,i,i,62*,i,-5
[O-]/C(=C(\C(=S)Nc1cccc2ccccc12)[n+]1ccccc1)c1ccc(OC(F)F)cc1,x,x,i,32,x,x
COCCOC(=O)C1=C(N)OC2=C(C(=O)CC(C)(C)C2)C1c1cccnc1 (centres undefined),i,i,i,21,i,5.2*
CCCc1nc2c(s1)CCc1onc(-c3ccc(Cl)cc3)c1-2,-7.1*,i,i,x,i,-6
CCOC(=O)c1nn(-c2ccccc2C)c(=O)c2c(N)scc12,i,i,i,-78,i,2
COc1ccc(N2CCN(S(=O)(=O)c3ccc4c(c3)CCCC4)CC2)c([N+](=O)[O-])c1,i,i,i,3,7*,-14
COc1ccc(OCc2cc(C(=O)N(C)CCC3CCOCC3)no2)c(Cl)c1,i,i,i,12,i,-6
FC(F)(F)c1ccccc1Nc1nccs1,i,i,i,95*,i,-5
CCn1ccnc1CN(C)Cc1nc(-c2ccc(C(=O)OC)cc2)no1,i,i,i,60*,i,-10
O=C(Nc1ccccc1N1CCN(c2ccc(F)cc2)CC1)C12CC3CC(CC(C3)C1)C2,-7*,i,i,11,i,-9
O=C(CCN1C(=O)/C(=C/c2ccc(F)cc2)SC1=S)NCCc1cnc[nH]1,i,i,i,2,i,-16
Cc1cc(O)c(/C=N/Nc2cccc(Cl)c2)c(=O)o1,x,x,i,101*,x,x
CCc1c(C)nc2cc(-c3ccc(OC)c(OC)c3)nn2c1NCC1CC1,-6.7*,i,i,1,i,-28
O=C1Nc2ccc(Cl)cc2[C@@](C#CC2CC2)(C(F)(F)F)O1,-8.7*,i,x,24,i,-8
CC(=O)C1CCC2C3CC=C4CC(SC(=N)N)CCC4(C)C3CCC12C (centres undefined),x,x,-9.2*,x,x,x
CC(=O)Nc1ccc(NC(=O)CSc2ccc3nnc(-c4ccccn4)n3n2)cc1,i,i,i,33,i,-6
O=C1c2[nH]nc(-c3ccccc3O)c2C(c2cccc(Cl)c2)N1Cc1ccco1 (centres undefined),i,i,i,-25,i,-17
COc1cc2nc(Nc3ccc(F)cc3)nc(N)c2cc1OC,i,i,i,28,i,-5
CC1c2cc3c(cc2CCN1CC(=O)Nc1ccc(S(=O)(=O)N2CCCC2)cc1)OCCCO3 (centres undefined),i,i,i,22,i,-7
COc1cc(/C=C2/SC(=S)N(CC(=O)O)C2=O)ccc1OCC(=O)Nc1ccc(C)c(C)c1,i,i,i,33,i,19*
CCCCCCCN1C(Nc2ccccc2)=NC[C@@H]1Cc1ccccc1,i,i,i,10,7*,-22
Cc1c(Cc2ccccc2)sc(/N=C/c2c(O)ccc3ccccc23)c1C(N)=O,i,i,i,-1,7*,-9
